Where “and” joins values, the source holds several entries; their conditions need not be identical. Identical values can stand only once.
Tested on: HEK-293T
Assay: Multiplex assay against HEK293T
Format: toxicity, cell-based
Conditions: human, number of replicates 2
Summary of the method: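 Cells were classed with CellPathfinder machine-learning gating, first as Hoechst high-intensity objects or normal cells, then (normal cells) as healthy, pyknosed or fragmented nuclei, and finally (pyknosed cells) as mitotic or apoptotic. Staining of live cells at seeding used Hoechst33342, BioTracker Green Microtubule Cytoskeleton Dye, MitoTracker Red and Annexin V Alexa Fluor 680, with imaging on a CQ1 microscope at 37°C and 5% CO2 after compound addition. Tubulin, mitochondrial-mass and membrane-permeability phenotypes are per cents of healthy-nucleus cells.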

[1] = 12 h, 1 µM, compound concentration 1 uM
[2] = 12 h, 10 µM, compound concentration 10 uM
[3] = 24 h, 1 µM, compound concentration 1 uM
[4] = 24 h, 10 µM, compound concentration 10 uM
[5] = 48 h, 1 µM, compound concentration 1 uM
[6] = 48 h, 10 µM, compound concentration 10 uM

Compound: CSc1cc2c(cc1C(F)(F)F)N(C(=O)Nc1cccnc1)CC2
- Population Apoptotic (%) [1]: 48% and 46%
- Population Fragmented Nuclei (%) [1]: 2% and 3%
- Population Healthy Nuclei (%) [1]: 87% and 85%
- Population Hoechst High Intensity Objects (%) [1]: 4% and 5%
- Population Membrane Permeable-Phenotype (%) [1]: 4% and 3%
- Population Mitochondria Different-Phenotype (%) [1]: 9% and 18%
- Population Mitotic Cells (%) [1]: 51% and 53%
- Population Normal (%) [1]: 95% and 94%
- Population Pyknosed Nuclei (%) [1]: 10%
- Population Tubulin-Different-Phenotype (%) [1]: 41% and 47%
- Total Cell Count [1]: 690 and 549
- Population Apoptotic (%) [2]: 51% and 43%
- Population Fragmented Nuclei (%) [2]: 5% and 2%
- Population Healthy Nuclei (%) [2]: 84%
- Population Hoechst High Intensity Objects (%) [2]: 5%
- Population Membrane Permeable-Phenotype (%) [2]: 3%
- Population Mitochondria Different-Phenotype (%) [2]: 5% and 14%
- Population Mitotic Cells (%) [2]: 48% and 56%
- Population Normal (%) [2]: 94%
- Population Pyknosed Nuclei (%) [2]: 9% and 12%
- Population Tubulin-Different-Phenotype (%) [2]: 39%
- Total Cell Count [2]: 679 and 494
- Population Apoptotic (%) [3]: 25% and 42%
- Population Fragmented Nuclei (%) [3]: 5% and 4%
- Population Healthy Nuclei (%) [3]: 88% and 87%
- Population Hoechst High Intensity Objects (%) [3]: 6% and 5%
- Population Membrane Permeable-Phenotype (%) [3]: 2%
- Population Mitochondria Different-Phenotype (%) [3]: 3% and 6%
- Population Mitotic Cells (%) [3]: 74% and 57%
- Population Normal (%) [3]: 93% and 94%
- Population Pyknosed Nuclei (%) [3]: 5% and 8%
- Population Tubulin-Different-Phenotype (%) [3]: 27% and 31%
- Total Cell Count [3]: 1189 and 774
- Population Apoptotic (%) [4]: 20% and 36%
- Population Fragmented Nuclei (%) [4]: 10% and 6%
- Population Healthy Nuclei (%) [4]: 85% and 87%
- Population Hoechst High Intensity Objects (%) [4]: 5% and 7%
- Population Membrane Permeable-Phenotype (%) [4]: 3% and 2%
- Population Mitochondria Different-Phenotype (%) [4]: 2% and 5%
- Population Mitotic Cells (%) [4]: 79% and 63%
- Population Normal (%) [4]: 94% and 92%
- Population Pyknosed Nuclei (%) [4]: 4% and 6%
- Population Tubulin-Different-Phenotype (%) [4]: 26% and 21%
- Total Cell Count [4]: 1164 and 681
- Population Apoptotic (%) [5]: 5% and 7%
- Population Fragmented Nuclei (%) [5]: 14% and 9%
- Population Healthy Nuclei (%) [5]: 83% and 88%
- Population Hoechst High Intensity Objects (%) [5]: 9% and 10%
- Population Membrane Permeable-Phenotype (%) [5]: 6% and 4%
- Population Mitochondria Different-Phenotype (%) [5]: 0%
- Population Mitotic Cells (%) [5]: 94% and 92%
- Population Normal (%) [5]: 90% and 89%
- Population Pyknosed Nuclei (%) [5]: 2%
- Population Tubulin-Different-Phenotype (%) [5]: 14% and 17%
- Total Cell Count [5]: 2977 and 1800
- Population Apoptotic (%) [6]: 5% and 6%
- Population Fragmented Nuclei (%) [6]: 20% and 12%
- Population Healthy Nuclei (%) [6]: 77% and 84%
- Population Hoechst High Intensity Objects (%) [6]: 9% and 7%
- Population Membrane Permeable-Phenotype (%) [6]: 7% and 6%
- Population Mitochondria Different-Phenotype (%) [6]: 0% and 1%
- Population Mitotic Cells (%) [6]: 94% and 93%
- Population Normal (%) [6]: 90% and 92%
- Population Pyknosed Nuclei (%) [6]: 1% and 2%
- Population Tubulin-Different-Phenotype (%) [6]: 11% and 13%
- Total Cell Count [6]: 2869 and 1725

Compound: O=C(Nc1ccnc(NC(=O)C2CC2)c1)c1c(Cl)cccc1Cl
- Population Apoptotic (%) [1]: 42% and 49%
- Population Fragmented Nuclei (%) [1]: 3% and 2%
- Population Healthy Nuclei (%) [1]: 81% and 83%
- Population Hoechst High Intensity Objects (%) [1]: 9% and 5%
- Population Membrane Permeable-Phenotype (%) [1]: 3% and 7%
- Population Mitochondria Different-Phenotype (%) [1]: 11% and 10%
- Population Mitotic Cells (%) [1]: 57% and 50%
- Population Normal (%) [1]: 90% and 94%
- Population Pyknosed Nuclei (%) [1]: 15% and 14%
- Population Tubulin-Different-Phenotype (%) [1]: 43% and 37%
- Total Cell Count [1]: 735 and 602
- Population Apoptotic (%) [2]: 55% and 57%
- Population Fragmented Nuclei (%) [2]: 3% and 2%
- Population Healthy Nuclei (%) [2]: 92% and 91%
- Population Hoechst High Intensity Objects (%) [2]: 3%
- Population Membrane Permeable-Phenotype (%) [2]: 5% and 3%
- Population Mitochondria Different-Phenotype (%) [2]: 8% and 9%
- Population Mitotic Cells (%) [2]: 44% and 42%
- Population Normal (%) [2]: 96%
- Population Pyknosed Nuclei (%) [2]: 3% and 5%
- Population Tubulin-Different-Phenotype (%) [2]: 32% and 35%
- Total Cell Count [2]: 713 and 727
- Population Apoptotic (%) [3]: 37% and 50%
- Population Fragmented Nuclei (%) [3]: 4%
- Population Healthy Nuclei (%) [3]: 84% and 85%
- Population Hoechst High Intensity Objects (%) [3]: 5% and 6%
- Population Membrane Permeable-Phenotype (%) [3]: 4% and 3%
- Population Mitochondria Different-Phenotype (%) [3]: 3%
- Population Mitotic Cells (%) [3]: 62% and 50%
- Population Normal (%) [3]: 94% and 93%
- Population Pyknosed Nuclei (%) [3]: 10% and 9%
- Population Tubulin-Different-Phenotype (%) [3]: 17% and 19%
- Total Cell Count [3]: 1049 and 883
- Population Apoptotic (%) [4]: 42% and 69%
- Population Fragmented Nuclei (%) [4]: 3% and 5%
- Population Healthy Nuclei (%) [4]: 92% and 90%
- Population Hoechst High Intensity Objects (%) [4]: 4% and 3%
- Population Membrane Permeable-Phenotype (%) [4]: 1%
- Population Mitochondria Different-Phenotype (%) [4]: 2% and 3%
- Population Mitotic Cells (%) [4]: 57% and 30%
- Population Normal (%) [4]: 95% and 96%
- Population Pyknosed Nuclei (%) [4]: 3% and 4%
- Population Tubulin-Different-Phenotype (%) [4]: 14% and 15%
- Total Cell Count [4]: 757 and 769
- Population Apoptotic (%) [5]: 19% and 24%
- Population Fragmented Nuclei (%) [5]: 9% and 7%
- Population Healthy Nuclei (%) [5]: 85% and 87%
- Population Hoechst High Intensity Objects (%) [5]: 7%
- Population Membrane Permeable-Phenotype (%) [5]: 3% and 4%
- Population Mitochondria Different-Phenotype (%) [5]: 0% and 1%
- Population Mitotic Cells (%) [5]: 80% and 75%
- Population Normal (%) [5]: 92%
- Population Pyknosed Nuclei (%) [5]: 4%
- Population Tubulin-Different-Phenotype (%) [5]: 10% and 11%
- Total Cell Count [5]: 2441 and 1608
- Population Apoptotic (%) [6]: 38% and 32%
- Population Fragmented Nuclei (%) [6]: 11%
- Population Healthy Nuclei (%) [6]: 86% and 85%
- Population Hoechst High Intensity Objects (%) [6]: 6% and 5%
- Population Membrane Permeable-Phenotype (%) [6]: 1% and 0%
- Population Mitochondria Different-Phenotype (%) [6]: 2%
- Population Mitotic Cells (%) [6]: 61% and 67%
- Population Normal (%) [6]: 93% and 94%
- Population Pyknosed Nuclei (%) [6]: 2% and 3%
- Population Tubulin-Different-Phenotype (%) [6]: 8% and 7%
- Total Cell Count [6]: 1085 and 965
